Reference: EPA's CvTdb concentration-time database

What was measured:
Rat [1] = experiment: concentration in brain after dosing; conditions: 1.5 h; dosed: alpha-Thujone; 25 mg/kg; oral; Male; Harlan Sprague Dawley
Rat [2] = experiment: concentration in brain after dosing; conditions: 0.5 h; dosed: alpha-Thujone; 50 mg/kg; oral; Female; Harlan Sprague Dawley
Rat [3] = experiment: concentration in brain after dosing; conditions: 0.5 h; dosed: alpha-Thujone; 25 mg/kg; oral; Male; Harlan Sprague Dawley
Rat [4] = experiment: concentration in brain after dosing; conditions: 0.5 h; dosed: alpha-Thujone; 25 mg/kg; oral; Male; Harlan Sprague Dawley; remark: listed apart in the source
Rat [5] = experiment: concentration in brain after dosing; conditions: 3 h; dosed: alpha-Thujone; 50 mg/kg; oral; Female; Harlan Sprague Dawley
Rat [6] = experiment: concentration in brain after dosing; conditions: 6 h; dosed: alpha-Thujone; 50 mg/kg; oral; Female; Harlan Sprague Dawley
Rat [7] = experiment: concentration in plasma after dosing; conditions: 1.5 h; dosed: alpha-Thujone; 25 mg/kg; oral; Male; Harlan Sprague Dawley
Rat [8] = experiment: concentration in plasma after dosing; conditions: 6 h; dosed: alpha-Thujone; 25 mg/kg; oral; Male; Harlan Sprague Dawley
Rat [9] = experiment: concentration in plasma after dosing; conditions: 6 h; dosed: alpha-Thujone; 50 mg/kg; oral; Female; Harlan Sprague Dawley
Rat [10] = experiment: concentration in plasma after dosing; conditions: 1.5 h; dosed: alpha-Thujone; 25 mg/kg; oral; Male; Harlan Sprague Dawley; remark: listed apart in the source
Rat [11] = experiment: concentration in plasma after dosing; conditions: dosed: Pyridine, 5 mg/kg, iv, Male, F344
Rat [12] = experiment: concentration in plasma after dosing; conditions: dosed: Pyridine, 25 mg/kg, oral, Male, F344
Rat [13] = experiment: concentration in plasma after dosing; conditions: dosed: Methyleugenol, 37 mg/kg, oral, Male, F344/N
Rat [14] = experiment: concentration in plasma after dosing; conditions: dosed: Methyleugenol, 37 mg/kg, oral, Male, F344/N; remark: listed apart in the source
Rat [15] = experiment: concentration in plasma after dosing; conditions: dosed: Methyleugenol, 37 mg/kg, iv, Male, F344
Rat [16] = experiment: concentration in plasma after dosing; conditions: dosed: Methyleugenol, 37 mg/kg, oral, Male, F344/N; remark: listed apart in the source
Rat [17] = experiment: concentration in plasma after dosing; conditions: 20 min; dosed: Methyleugenol; 37 mg/kg; oral; Female; F344/N
human = experiment: amount in urine after dosing (mg cumulative excretion); conditions: dosed: trichloroethylene, inhalation, duration: 8 hr
How it was run: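 Points were largely digitised from plot screenshots with WebPlotDigitizer or otherwise copied from tables, and they remain in the units each source reported. They come from published in vivo toxicokinetic studies and two structured collections. Sampling and analytical methods follow each source and were often not reported.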

Rat [18] = experiment: concentration in plasma after dosing; conditions: dosed: 2-Hydroxy-4-methoxybenzophenone, 500 mg/kg, oral, Female, F344
Mouse [19] = experiment: concentration in plasma after dosing; conditions: 0.25 h; dosed: 2-Hydroxy-4-methoxybenzophenone; 250 mg/kg; oral; Male; B6C3F1
Mouse [20] = experiment: concentration in plasma after dosing; conditions: 3 h; dosed: 2-Hydroxy-4-methoxybenzophenone; 50 mg/kg; iv; Male; B6C3F1
Mouse [21] = experiment: concentration in plasma after dosing; conditions: dosed: 2,4-Dichlorophenoxyacetic acid, 1.0 mg/kg, iv, Male, B6C3F1
Rat [22] = experiment: concentration in plasma after dosing; conditions: dosed: 2,4-Dichlorophenoxyacetic acid, 2.0 mg/kg, iv, Male, Sprague-Dawley
Rat [23] = experiment: concentration in liver after dosing; conditions: 48 h; dosed: Perfluorohexane-1-sulphonic acid – potassium salt; 16 mg/kg; oral; Female; Harlan Sprague Dawley
Rat [24] = experiment: concentration in liver after dosing; conditions: 12 h; dosed: Perfluorohexane-1-sulphonic acid – potassium salt; 16 mg/kg; oral; Female; Harlan Sprague Dawley
Rat [25] = experiment: concentration in brain after dosing; conditions: 24 h; dosed: Perfluorohexane-1-sulphonic acid – potassium salt; 16 mg/kg; oral; Female; F344
Rat [26] = experiment: concentration in kidney after dosing; conditions: 528 h; dosed: Perfluorohexane-1-sulphonic acid – potassium salt; 16 mg/kg; oral; Female; F344

CC(C)[C@]12CC(=O)[C@H](C)[C@H]1C2 [alpha-Thujone]
Conditions	concentration in brain [ng/g]	concentration in plasma [ng/mL]
Rat [1]	592	–
Rat [2]	8580	–
Rat [3]	359	–
Rat [4]	883	–
Rat [5]	615	–
Rat [6]	200	–
Rat [7]	–	95.4
Rat [8]	–	68.6
Rat [9]	–	169
Rat [10]	–	130

c1ccncc1 [Pyridine]
concentration in plasma [ng/mL]
Conditions	2 h	4 h	5 min	14 h
Rat [11]	2780	–	–	89
Rat [12]	–	15500	4220	–

C=CCc1ccc(OC)c(OC)c1 [Methyleugenol]
Conditions	concentration in plasma [ng/mL]
Rat [13], 1.5 h	23.6
Rat [13], 6 h	8
Rat [14], 0.5 h	293
Rat [14], 3 h	21.9
Rat [15], 0.5 h	3440
Rat [15], 0.75 h	3090
Rat [16], 6 h	11.1
Rat [16], 10 min	176

Conditions	concentration in plasma [ng/mL]
Rat [17]	374

OCC(Cl)(Cl)Cl [trichloroethanol]
human
Conditions	amount in urine
7.932 h, 97 ppm	111
7.949 h, 54 ppm	76.3
8.43 h, 97 ppm	104
8.618 h, 54 ppm	55.6
9.257 h, 97 ppm	96.4
23.71 h, 54 ppm	175
23.74 h, 97 ppm	288
24.11 h, 54 ppm	191
24.33 h, 97 ppm	255
24.69 h, 97 ppm	352
47.97 h, 97 ppm	393
47.99 h, 97 ppm	364
48.13 h, 97 ppm	417
49.69 h, 54 ppm	258
49.75 h, 54 ppm	291
71.65 h, 54 ppm	301
71.89 h, 54 ppm	323
72.02 h, 97 ppm	395
72.49 h, 97 ppm	431
72.5 h, 97 ppm	422
95.28 h, 54 ppm	314
95.43 h, 54 ppm	328
95.87 h, 97 ppm	444
95.88 h, 97 ppm	429
96.05 h, 97 ppm	408
119.38 h, 54 ppm	345
119.39 h, 54 ppm	327
119.52 h, 97 ppm	409
119.58 h, 97 ppm	452
119.67 h, 97 ppm	430
142.52 h, 54 ppm	348
142.61 h, 54 ppm	331
143.45 h, 97 ppm	458
143.64 h, 97 ppm	412
143.71 h, 97 ppm	433
166.64 h, 54 ppm	352
167.26 h, 97 ppm	433
167.33 h, 97 ppm	463
167.44 h, 97 ppm	411
191.64 h, 97 ppm	414
191.88 h, 97 ppm	432
192.11 h, 97 ppm	466

O=C(c1ccccc1)c1ccc(O)cc1O [2,4-Dihydroxybenzophenone]
Rat [18]
Conditions	concentration in plasma [ng/mL]
10 h	150
10 min	258

Conditions	concentration in plasma [ng/mL]
Mouse [19]	1490
Mouse [20]	202

O=C(O)COc1ccc(Cl)cc1Cl [2,4-Dichlorophenoxyacetic acid]
concentration in plasma [ng/mL]
Conditions	0.25 h	0.5 h	0.75 h	2 h	2.5 h	2.5 min	3 h	10 min
Mouse [21]	–	6070	–	–	–	8150	446	8340
Rat [22]	15300	6490	6000	1910	720	26200	282	–

O=S(=O)([O-])C(F)(F)C(F)(F)C(F)(F)C(F)(F)C(F)(F)C(F)(F)F.[K+] [Perfluorohexane-1-sulphonic acid – potassium salt]
Conditions	concentration in brain [ng/g]	concentration in kidney [ng/g]	concentration in liver [ng/g]
Rat [23]	–	–	14300
Rat [24]	–	–	39800
Rat [25]	1390	–	–
Rat [26]	–	8530	–
